Shown are actives, neighbours in structure and some others; about 3.7% of the full set was active somewhere.
aDG glyco act: alpha-DG glycosylation activation | Pro5-aDG cells, alpha-DG glycosylation AlphaScreen (IIH6); 0% Pro5, 100% B10-LARGE cell signal | activation, % at 10 µM | 360,000 compounds, 0.22% hits | AID 624168;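 active = activation of at least 8% versus controls, or a plate z-score of at least 8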;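 also: Pro5 are CHO cells carrying HIG-tagged alpha-DG that lacks glycosylation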
procasp3 activ: activators of human procaspase-3 | recombinant procaspase-3 D3A, Ac-DEVD-pNA absorbance 405 nm | AID 463141 | 330,000 compounds, 0.11% hits | activation, % at 8.5 µM | P42574;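 active = activation above the mean of all tested compounds plus 3 SD, cut at about 21% in these data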;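 also: 0% = DMSO alone and 100% = DMSO wells spiked with extra 5 µM PC-3 D3A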
Target sequence (P42574 whole entry D9A/D28A/D175A): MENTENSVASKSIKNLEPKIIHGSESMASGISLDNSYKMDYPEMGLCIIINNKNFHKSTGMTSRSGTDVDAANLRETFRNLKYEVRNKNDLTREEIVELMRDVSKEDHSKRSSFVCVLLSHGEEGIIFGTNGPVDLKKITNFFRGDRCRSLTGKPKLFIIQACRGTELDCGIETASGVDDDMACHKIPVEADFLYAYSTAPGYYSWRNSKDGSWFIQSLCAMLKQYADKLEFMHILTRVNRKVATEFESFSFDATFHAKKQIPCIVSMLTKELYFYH
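Assay system: Autoprocessing-dead procaspase-3 D3A mutant enzyme; also added: Ac-DEVD-pNA; doses: one concentration, 8.5 µM nominal, 0.8% DMSO; times: 1 h compound preincubation, 2 h substrate hydrolysis at 25 °C; technique: 405 nm absorbance of p-nitroaniline, reads at 0 and 120 min; measure: % activation between DMSO and enzyme-spiked controls; repeats: single replicate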
GRIN3A LBD mod: modulators (binders) of human NR3A ligand-binding domain; Tm shift relative to glycine control, % at 25 µM; NR3A LBD differential scanning fluorimetry, Tm shift; 0% = protein alone, 100% = glycine-bound protein; 340,000 compounds, 2.5% hits;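 active = melting temperature shift of at least 10% of the positive control shift, at one fixed dose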
MPTP inh: blocks calcium-induced mitochondrial swelling; isolated mouse mitochondria, Ca2+ swelling absorbance, 30 min; inhibition, % at 10 µM; 360,000 compounds, 1.4% hits;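 active = inhibition of 50% or more, scaled per plate between neutral and stimulator controls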;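 also: 0% = DMSO wells given calcium and 100% = 1 mM EGTA wells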
procasp7 counter: counter-screen: procaspase-7 (human) activation; P55210; recombinant procaspase-7, Ac-DEVD-pNA absorbance 405 nm; D23A/D198A/D206A triple mutant, cannot self-cleave; scale: DMSO 0, 5 µM enzyme 100; activation, % at 8.5 µM; 330,000 compounds, 0.093% hits;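 active = percent activation above the screen-wide mean plus 3 SD, cut at about 25% in these data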
Target sequence (P55210 whole entry D23A/D198A/D206A): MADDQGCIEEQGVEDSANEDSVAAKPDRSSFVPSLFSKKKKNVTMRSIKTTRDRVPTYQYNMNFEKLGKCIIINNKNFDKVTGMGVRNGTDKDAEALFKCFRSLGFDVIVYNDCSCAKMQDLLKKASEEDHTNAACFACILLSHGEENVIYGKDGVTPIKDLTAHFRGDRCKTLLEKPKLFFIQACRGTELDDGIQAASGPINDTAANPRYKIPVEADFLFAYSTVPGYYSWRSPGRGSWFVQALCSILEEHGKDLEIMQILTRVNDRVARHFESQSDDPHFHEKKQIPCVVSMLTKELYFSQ
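Assay system – Uncleavable procaspase-7 mutant enzyme · Quantity – 2 µM procaspase-7 mutant as dispensed · Times – 1 h preincubation, 2 h reaction · Dosing – single nominal 8.5 µM compound dose, 0.8% DMSO final · Buffer or medium – Zinc-free 50 mM HEPES buffer, pH 7.4, with NaCl and Triton X-100 · Detection – Epi-absorbance of released pNA at 405 nm, two timepoints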
* hit, by the source's call.

What do the screens show for `COc1cc(C(=O)N/N=C/c2cccc(Oc3ccccc3)c2)ccc1O`?
aDG glyco act: 0; GRIN3A LBD mod: 11*; MPTP inh: 0

Results for O=C(Nc1cccc(Cl)c1Cl)c1cc(S(=O)(=O)NCCc2ccccc2)ccc1F ?
aDG glyco act: 0; procasp3 activ: -7; GRIN3A LBD mod: 18*; MPTP inh: 10; procasp7 counter: 7

Results for COC(=O)C(C(=O)N1CCN(C)CC1)C1CCCCCC1 (configuration not stated) ?
aDG glyco act: 0; procasp3 activ: 4; GRIN3A LBD mod: 13*; MPTP inh: 2; procasp7 counter: -13

What do the screens show for `O=C(COC(=O)/C=C/c1cccc(C(F)(F)F)c1)NC1CCS(=O)(=O)C1` (configuration not stated)?
aDG glyco act: 0; procasp3 activ: 5; GRIN3A LBD mod: 3; MPTP inh: 0; procasp7 counter: 8

Results for O=C(c1cc(-c2cccs2)on1)N1CCN(c2ccc(F)cc2)CC1 ?
aDG glyco act: 0; procasp3 activ: -5; GRIN3A LBD mod: 13*; MPTP inh: 0; procasp7 counter: -4

Results for Cc1cc2nc(-c3ccc(SCC(=O)Nc4ccc5c(c4)OCCO5)nc3)[nH]c2cc1C ?
aDG glyco act: 1; procasp3 activ: -1; GRIN3A LBD mod: 15*; MPTP inh: 1; procasp7 counter: -2

How did CCOC(=O)[C@]12CCCC=C1N(Cc1ccc3c(c1)OCO3)C(=O)[C@H](CC(=O)N1CCN(C(=O)C3CC3)CC1)C2 do in these assays?
aDG glyco act: 0; MPTP inh: -2

How did CN(C)c1ccc(/C=C2\SC(=S)N(Nc3ncc(C(F)(F)F)cc3Cl)C2=O)cc1 do in these assays?
aDG glyco act: 0; procasp3 activ: -8; GRIN3A LBD mod: 3; MPTP inh: 5; procasp7 counter: -7

What do the screens show for `Cc1ccc2[nH]c3nc(N/N=C/c4cccc(O)c4)nnc3c2c1`?
aDG glyco act: 0; procasp3 activ: 5; GRIN3A LBD mod: 10*; MPTP inh: 0; procasp7 counter: -1

How did Cc1ccc(NS(=O)(=O)c2ccc(Cl)s2)nc1 do in these assays?
aDG glyco act: 0; procasp3 activ: 0; GRIN3A LBD mod: 0; MPTP inh: -1; procasp7 counter: -1

How did O=C(NN1C(=O)/C(=C/c2ccc(O)c(O)c2)SC1=S)c1ccccc1 do in these assays?
aDG glyco act: 0; procasp3 activ: -10; GRIN3A LBD mod: 13*; MPTP inh: 15; procasp7 counter: -7

Results for COc1cc(Cl)ccc1OC1(C)CCN(Cc2cccc(OC)c2OC)C1 (configuration not stated) ?
aDG glyco act: 0; MPTP inh: 1

How did Cc1c(Cl)c([N+](=O)[O-])nn1CCCC(=O)Nc1cccc(O)c1 do in these assays?
aDG glyco act: 0; procasp3 activ: 4; GRIN3A LBD mod: 12*; MPTP inh: -1; procasp7 counter: 2

How did COC(=O)c1ccc2nc(NC(=O)C(C)(C)C)sc2c1 do in these assays?
aDG glyco act: 0; procasp3 activ: 1; GRIN3A LBD mod: 0; MPTP inh: 1; procasp7 counter: 13

What do the screens show for `CCc1ccc(NC(=S)NCc2ccccc2)cc1`?
aDG glyco act: 0; procasp3 activ: 0; GRIN3A LBD mod: 0; MPTP inh: 0; procasp7 counter: 5

Results for CN(C)S(=O)(=O)c1ccc(NC(=O)/C=C/c2ccccc2Cl)cc1 ?
aDG glyco act: 0; procasp3 activ: -7; GRIN3A LBD mod: 27*; MPTP inh: 30; procasp7 counter: 3

What do the screens show for `O=c1[nH][nH]c2c1[C@H](c1ccc(F)cc1)O[C@H](CCC(F)(F)F)C2`?
aDG glyco act: 0; MPTP inh: -2

Results for Cc1ccccc1OCC(=O)OCC(=O)c1ccc[nH]1 ?
aDG glyco act: 0; procasp3 activ: 6; GRIN3A LBD mod: -5; MPTP inh: 0; procasp7 counter: -10

How did CCOc1ccc(NC(=O)CSc2nc3ccsc3c(=O)n2CCCCCC(=O)O)cc1 do in these assays?
aDG glyco act: 0; MPTP inh: 1

What do the screens show for `O=C1NC(=S)SC1=Cc1cc(Br)ccc1O`?
aDG glyco act: 0; GRIN3A LBD mod: 31*; MPTP inh: 3

Results for CS(=O)(=O)c1ccc(C(=O)OCC(=O)NC(=O)C2CCCCC2)cc1[N+](=O)[O-] ?
aDG glyco act: 0; procasp3 activ: 1; GRIN3A LBD mod: 19*; MPTP inh: 0; procasp7 counter: -1

What do the screens show for `NS(=O)(=O)c1ccc(NC(=S)Nc2ccc(OCc3ccccc3)cc2)cc1`?
aDG glyco act: 0; procasp3 activ: -4; GRIN3A LBD mod: 12*; MPTP inh: 2; procasp7 counter: -11

Results for COc1ccc(CN(C2CC2)S(=O)(=O)c2ccccc2Br)cc1 ?
aDG glyco act: 0; procasp3 activ: 3; GRIN3A LBD mod: 13*; MPTP inh: -1; procasp7 counter: 9

What do the screens show for `Cc1ccc2[nH]c(=O)c(CN(Cc3cccs3)C(=S)NCc3ccco3)cc2c1`?
aDG glyco act: 0; procasp3 activ: 2; GRIN3A LBD mod: 13*; MPTP inh: 5; procasp7 counter: -9

Results for CN(C)S(=O)(=O)c1ccc(C(=O)Nc2nnc(SCc3ccccc3)s2)cc1 ?
aDG glyco act: -1; procasp3 activ: 2; GRIN3A LBD mod: -1; MPTP inh: 3; procasp7 counter: -7

What do the screens show for `Cc1[nH]c2ccccc2c1/C=N/NC(=O)c1cccc(S(=O)(=O)Nc2ccccc2Cl)c1`?
aDG glyco act: 0; procasp3 activ: -6; GRIN3A LBD mod: 24*; MPTP inh: 0; procasp7 counter: -14

How did CCNc1ccc(S(=O)(=O)N(C)C)cc1NCC(=O)Nc1ccccc1F do in these assays?
aDG glyco act: 0; procasp3 activ: -10; GRIN3A LBD mod: -4; MPTP inh: 15; procasp7 counter: 1

How did Cc1cc(Cl)ccc1OCC(=O)OCC(=O)NCCNC(=O)COC(=O)COc1ccc(Cl)cc1C do in these assays?
aDG glyco act: 0; GRIN3A LBD mod: 12*; MPTP inh: 0

How did O=C(CSC(=S)N1CCOCC1)Nc1ncc2c(n1)CC(c1ccco1)CC2=O (configuration not stated) do in these assays?
aDG glyco act: 0; procasp3 activ: -2; GRIN3A LBD mod: -1; MPTP inh: 1; procasp7 counter: -1
